# CHOP inh: blocks CHOP induction under ER stress; CHO-K1 CHOP-promoter luciferase, tunicamycin-induced, 15-18 h; inhibition, % at 10 µM; 220,000 tested, 3.8% active;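 active = compounds that reduced the stress-induced luciferase reporter signal by more than about 70% of percent inhibition, limit read from the data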
# XBP1 UPR activ: adaptive UPR (XBP1) activation; activation, % at 20 µM; CHO-XBP1 luciferase reporter, IRE1-XBP1 UPR activation, luminescence; percent of tunicamycin response, DMSO as zero; 330,000 tested, 0.33% active;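 active = versus positive control, 20 µM dose yields 30% or more activation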
#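 Material: CHO-XBP1 cells stably carrying IRE1-XBP1-driven luciferase reporter | Medium: F12 with 10% serum | Compound dosing: 20 µM single concentration, DMSO 1% | Incubation: Overnight seeding at 37 °C, 6 h compound treatment at 37 °C | Detection: Steady-Glo luminescence read | Read-out basis: % activation of reporter signal versus tunicamycin and DMSO controls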
# UPR CHOP act: apoptotic UPR (CHOP) activation. CHO-CHOP luciferase reporter, luminescence; percent of tunicamycin response over DMSO baseline. activation, % at 10 µM. 330,000 tested, 0.34% active. AID 449763;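 active = at 10 µM dose, activation of 40% or more, normalized to positive control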
#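 Material: CHO-CHOP cells, stable luciferase reporter of PERK-eIF2a-CHOP signalling; quantity: 500 reporter cells seeded per well; buffer or medium: F12 medium containing 10% fetal bovine serum; compound: one dose, 10 µM in 0.5% DMSO; incubation: 6 h compound treatment, 37 °C; measured by: Steady-Glo luciferase luminescence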
# UCH37 inh: blocks the human deubiquitinase UCH37. Q9Y5K5. purified proteasome/UCH37, Ub-AMC cleavage fluorescence. inhibition, % (test concentration not listed). 330,000 tested, 0.33% active;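 active = mean inhibition over replicate wells above about 20%, limit read from the data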
# Target sequence (Q9Y5K5 whole entry, looked up): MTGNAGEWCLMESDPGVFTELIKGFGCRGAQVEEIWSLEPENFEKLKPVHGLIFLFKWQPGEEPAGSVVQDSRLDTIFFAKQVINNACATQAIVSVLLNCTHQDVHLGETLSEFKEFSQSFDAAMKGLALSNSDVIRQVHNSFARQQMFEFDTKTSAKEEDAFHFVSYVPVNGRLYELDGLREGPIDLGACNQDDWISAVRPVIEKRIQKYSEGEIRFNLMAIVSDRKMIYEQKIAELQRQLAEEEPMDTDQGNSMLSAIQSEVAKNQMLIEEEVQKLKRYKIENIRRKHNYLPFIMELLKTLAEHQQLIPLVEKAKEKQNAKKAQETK
#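 System: Proteasome-associated human UCH37 deubiquitinase; Input: 0.15 nM proteasome in added enzyme buffer; Also added: Ub-AMC substrate from 1 µM stock; Incubation: 30 min compound-proteasome preincubation then 25 min substrate reaction, room temperature; Detection: fluorescence, ex 355 nm, em 460 nm; Read-out: % inhibition of Ub-AMC cleavage fluorescence; Benchmarks: no-proteasome and no-compound wells.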
# Fh CTSL1 inh: counter-screen for PFM18AAP inhibitors: inhibitors of F. hepatica cathepsin L1. recombinant F. hepatica cathepsin L1, Z-Leu-Arg-MCA fluorescence. inhibition, % at 5.96 µM. 300,000 tested, 0.49% active. AID 1906;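 active = inhibition above the mean of all tested compounds plus 3 SD, set per screening campaign, cut at about 17% in these data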
# A number is an active result; . = inactive; / = no result given. The full list was thinned out, with hits kept by preference.
SMILES,CHOP inh,XBP1 UPR activ,UPR CHOP act,UCH37 inh,Fh CTSL1 inh
O=C(CCCC(=O)Nc1ccc(Br)cc1)NN=Cc1ccccc1,/,/,/,.,/
NC(=O)CC(NC(=O)Cc1ccc(Br)cc1)c1ccc(N2CCN(c3ccc(F)cc3)CC2)c([N+](=O)[O-])c1 (stereo not drawn),85.2,.,.,.,.
CCOc1cc(-c2c(C#N)c(N)nc3c2CCc2ccccc2-3)ccc1O,78,.,.,.,.
CCOc1cc(/C=C2/NC(=O)N(CC(=O)Nc3cccc(C)c3)C2=O)ccc1OCC(N)=O,.,.,.,.,.
COc1ccccc1NC(=O)COC(=O)/C=C/c1cccs1,/,.,.,.,/
COc1cc(/C=C/[N+](=O)[O-])ccc1OCc1cccc(C(=O)O)c1,77,.,.,.,/
COc1cc2c(C#N)c(N3CCCC3)nc(N)c2c(N)n1,.,.,.,.,.
O=C1/C(=C\c2ccc(O)cc2)SC(=S)N1c1cccnc1,78.4,.,.,/,.
NC1=NC(=O)/C(=C\c2ccc(O)c([N+](=O)[O-])c2)S1,.,.,.,24,.
O=C(NC1CCCCC1)N1CCCCCCC1,.,.,.,.,18
CN(C(=O)c1ccc2c(c1)C(=O)N(CCC1=CCCCC1)C2=O)C1CCCCC1,99,.,.,.,.
COc1ccc(-c2[nH]c(-c3ccc(C)cc3)nc2SCC(=O)Nc2nccs2)cc1,.,.,.,.,.
CCn1c(NC(=O)Nc2cccc(C)c2C)cc2sccc21,90,.,.,.,.
CCc1c(C)nc2cc(-c3cc(OC)cc(OC)c3)nn2c1N1CCCC1,92,.,.,.,.
CCCNC(=O)Cn1c(=O)/c(=C/c2ccc(-c3cccc([N+](=O)[O-])c3)o2)s/c1=C\C(=O)C(C)(C)C,/,/,/,.,/
COc1ccc(CCN2C(=O)CSC2=NNC(=O)c2ccccc2F)cc1OC,/,/,/,.,/
COc1ccc(CCN(C(=O)C(F)(F)F)C(C(=O)NC2CCCCC2)c2ccc(C)s2)cc1 (stereo not drawn),87,.,.,.,.
CCC(CC)C(=O)Nc1cccc(C(C)=NNC(=O)c2ccccc2Cl)c1,/,/,/,.,/
CCN=C(Nc1cccc(F)c1)SC1CC(=O)N(c2ccc(OC)cc2)C1=O (stereo not drawn),90.2,.,.,.,.
CCOC(=O)C1=C(O)/C(=C/c2ccc(-c3ccccc3C(=O)O)o2)SC1=Nc1ccc(OC)cc1,.,/,/,24,/
Cc1ccc(C(=O)Nc2nc(C(C)(C)C)cs2)s1,77,.,.,.,.
CC1(C)CC(=O)C(C2C3=C(CC(C)(C)CC3=O)Oc3ccccc32)=C(O)C1 (stereo not drawn),.,.,.,.,17.3
Cc1ccccc1N1CC(=O)N(c2ccccc2C)CC1=O,.,.,.,.,.
Cc1cc2ncn(C(=O)c3c(-c4ccccc4)noc3C)c2cc1C,72.5,.,.,.,.
CCOC(=O)c1c(C)oc(/N=C/c2ccccc2O)c1C#N,.,.,.,/,17.2
SMILES,CHOP inh,XBP1 UPR activ,UPR CHOP act,UCH37 inh,Fh CTSL1 inh
COc1ccc2c(c1)C(=NO)c1cc(OC)ccc1-2,72,.,.,.,.
O=C(Cn1nnc(-c2ccccc2Cl)n1)N/N=C/c1ccc(-c2cccc(Cl)c2)o1,74,.,.,/,.
O=C(CNC(=O)c1ccc2c(c1)OCO2)NN=Cc1cccc([N+](=O)[O-])c1,/,/,/,.,/
COC(=O)c1cn(NC(=O)CC2CCCCC2)c(=O)c2ccccc12,71.6,.,.,.,.
COc1ccccc1/C=C/C=Nn1c(C2CCCCC2)n[nH]c1=S,/,/,/,.,/
O=C(N/N=C/c1ccc[nH]1)c1ccc(COc2cccc3cccnc23)cc1,.,.,.,/,.
O=C1c2ccccc2S(=O)(=O)c2cc(C(=O)N3CCN(c4ccc(Cl)cn4)CC3)ccc21,/,.,.,.,17
Cc1csc(SC(C)C(=O)Nc2ccc(S(=O)(=O)N3CCCC3)cc2)n1 (stereo not drawn),.,.,.,.,.
CCCCn1c(NCCC)nc2c1c(=O)[nH]c(=O)n2C,.,.,.,.,/
C=CCNc1nc(-c2ccc(Cl)cc2)cs1,.,.,.,.,25
O=C1NN=C(c2ccccc2)CC1c1ccc(Cl)cc1Cl (stereo not drawn),.,.,.,.,.
CCC(=O)Nc1sc2c(c1C(N)=O)CCC2,.,.,.,.,.
CC(Sc1nc(-c2ccccc2)cc(C(F)(F)F)n1)C(=O)N1CCCC1 (stereo not drawn),92,.,.,.,.
Cc1ccc(-c2nnc(SCc3ccccc3F)o2)cc1,75,.,.,.,.
CC(=O)Nc1ccccc1NC(=O)CC(C)=NNC(=O)c1ccccn1,/,/,/,.,/
COc1ccc(C(=O)N[C@H](C(=O)NCc2ccco2)C(C)C)cc1,.,.,.,.,19
CC(=NNc1ccccc1[N+](=O)[O-])c1ccccc1O,/,/,/,.,/
COc1cc(C(C)=NNC(=O)c2nnn(-c3nonc3N)c2-c2cccs2)ccc1O,/,/,/,.,/
Cc1ccc(-c2cc(C(F)F)n3ncc(C(=O)Nc4c(C)nn(Cc5c(Cl)cccc5Cl)c4C)c3n2)cc1,91,.,.,.,.
Cn1nccc1C(=O)NC(=S)Nc1sc2c(c1C#N)CCCCC2,91,.,.,.,.
Cc1ccc(CCNC(=O)CN2C(=O)COc3ccccc32)cc1,.,.,.,.,.
CCOc1ccc2ccccc2c1C=Nn1cncn1,/,/,/,.,/
C(=NNC(=Nc1ccccc1)c1ccccn1)c1ccccn1,/,/,/,.,/
Oc1ccccc1-c1cc(C(F)(F)F)nc(-c2ccccc2)n1,72.6,.,.,.,.
CCn1nc(C)c(C=NNC(=O)CSc2ccccn2)c1C,/,/,/,.,/
SMILES,CHOP inh,XBP1 UPR activ,UPR CHOP act,UCH37 inh,Fh CTSL1 inh
Cc1cc(NC(=O)Cn2c(C)nc3ccccc3c2=O)ccc1Br,.,.,.,.,.
COc1ccc(Cn2c3ccc(OC)cc3c3nc4ccccc4nc32)cc1,.,.,.,.,.
Cc1ccc(CNC(=O)CCS(=O)(=O)c2ccc(C)cc2)cc1,.,.,.,.,.
Cc1ccc(S(=O)(=O)Nc2ccc(O)c3ncccc23)cc1,73,.,.,.,.
O=c1cc(-c2ccccc2Cl)oc2c([N+](=O)[O-])c(O)cc(O)c12,76,.,.,.,.
CC1CCCCN1C(=O)Cn1c(=O)n(C2CCCCC2)c(=O)c2ccccc21 (stereo not drawn),82,.,.,.,.
Clc1cccc(C=NNc2ncnc3ccccc23)c1,/,/,/,.,/
CCOc1cccc(NCc2cc3c(C(C)(C)C)nn(-c4ccccc4)c3[nH]c2=O)c1,.,.,.,.,.
CCc1ccc(OCC(=O)NC(=S)Nc2ccc(C(=O)O)cc2)cc1,.,.,.,.,.
CCCCCCCCNC(=O)/C(C#N)=C/c1ccccc1[N+](=O)[O-],94.1,.,.,.,.
CCc1ccc(NC(=O)c2ccc3c(c2)C(=O)N(CCOC)C3Nc2ccc(CC)cc2)cc1 (stereo not drawn),94,.,.,.,.
CCOc1ccc(N(CC(=O)Nc2ccc(C)c(C)c2)S(=O)(=O)c2c(C)noc2C)cc1,75.6,.,.,.,.
CNc1cc(C)c(C#N)c2nc3ccccc3n12,/,.,.,.,.
CCOc1cc(-c2cc(-c3ccc(C)cc3)nc(N)c2C#N)ccc1O,70,.,.,.,.
Cc1ccc(Cn2ccc(NC(=O)c3cc(-c4ccc(Cl)cc4)on3)n2)cc1,.,.,.,.,.
COc1cc([N+](=O)[O-])cc(C=NNC(=O)CSc2nnc(-c3ccccc3)n2C)c1O,/,/,/,.,/
Cc1ccc(-c2cc(C(=O)Nc3ccc(S(=O)(=O)Nc4cc(C)on4)cc3)c3ccccc3n2)c(C)c1,.,.,.,.,.

# From PubChem
